Screening data from PubChem BioAssay.
CYP2C19 inhib – blocks human cytochrome P450 2C19. inhibition, % at 5 µM. P33261. hit rate 21% among 96,000. CYP2C19 Supersomes, luciferin-H EGE luminescence, 30 min;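 active = CYP2C19 inhibition above a set limit at 5 µM in the primary screen, cut at about 50% in these data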;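 note: plate controls were negative control wells for no effect and 2.5 mM tranylcypromine positive control for full effect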
CYP2C19 activ – increases human CYP2C19 enzyme activity; recombinant CYP2C19, luciferin-H EGE luminescence; stronger effect = higher value; 0 = fully inhibited enzyme, 1 = untreated enzyme; activation factor at 5 µM; AID 1025; 96,000 tested, under 10 active;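 active = activation factor of at least 2 at 5 µM in the primary screen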;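 note: 0 = wells with 2.5 mM tranylcypromine and 1 = vehicle-only wells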
Ecoli tolC – E. coli tolC mutant growth inhibition; hit rate 2.2% among 65,000; growth inhibition, % at 10 µM (by protocol); E. coli BW25113 tolC mutant growth, OD615; AID 573;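 active = growth inhibition at or above a cutoff equal to the mean over every tested compound plus 3 SD, cut at about 60% in these data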;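 note: growth measured after 20 h incubation at 37 °C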
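Test system: E. coli BW25113 ΔtolC::kan bacteria; incubation: 37 °C, 20 h exposure; medium: LB broth supplemented with 50 µg/mL kanamycin; read-out basis: percent growth inhibition; signal: A615 absorbance measurement; compound: 10 µM final, single dose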
E coli WT exp – growth inhibitors of E. coli BW25113 wild type; OD600 absorbance; growth inhibition, % at 100 µM; hit rate 0.15% among 98,000; AID 710;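 active = growth inhibition above about 50% at one test dose, limit read from the data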;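 note: growth measured after 20 h incubation at 37 °C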
CYP2C9 activ – activators of human CYP2C9 | P11712 | recombinant CYP2C9, luciferin-H conversion, luminescence; stronger effect = higher value; factor 1 = untreated enzyme, 0 = blocked | activation factor at 5 µM | hit rate 1.4% among 96,000 | AID 1024;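 active = activation factor of 2 or more for CYP2C9 at a 5 µM dose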;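 note: 0 = sulfaphenazole-blocked wells and 1 = vehicle-only wells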
Target sequence (P11712 whole entry, looked up): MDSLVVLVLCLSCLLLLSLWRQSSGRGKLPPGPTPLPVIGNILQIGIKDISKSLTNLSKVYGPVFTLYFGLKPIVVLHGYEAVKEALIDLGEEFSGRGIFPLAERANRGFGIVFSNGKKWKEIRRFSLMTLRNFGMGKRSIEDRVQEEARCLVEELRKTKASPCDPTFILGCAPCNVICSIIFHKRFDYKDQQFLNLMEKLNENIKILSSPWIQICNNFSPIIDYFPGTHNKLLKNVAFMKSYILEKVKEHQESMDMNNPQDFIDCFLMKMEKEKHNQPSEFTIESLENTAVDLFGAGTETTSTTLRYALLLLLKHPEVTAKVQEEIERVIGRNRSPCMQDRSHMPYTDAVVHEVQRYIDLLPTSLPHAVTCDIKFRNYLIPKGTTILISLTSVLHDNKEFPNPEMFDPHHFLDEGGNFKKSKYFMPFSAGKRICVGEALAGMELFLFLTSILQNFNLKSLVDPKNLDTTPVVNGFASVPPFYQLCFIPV
CYP2C9 inh – inhibitors of human CYP2C9. P11712. CYP2C9 Supersomes, luciferin-H conversion, luminescence. inhibition, % at 5 µM. hit rate 20% among 96,000;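 active = blocking of liver enzyme CYP2C9 beyond about 50% at 5 µM, limit read from the data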
An asterisk follows results filed as active; . = no result given. Rows were chosen to be rich in hits. Some 29% of all compounds tested hit in one or more screens of this group.

SMILES	CYP2C19 inhib	CYP2C19 activ	Ecoli tolC	E coli WT exp	CYP2C9 activ	CYP2C9 inh
Nc1nonc1C(=O)NCCNCc1ccccc1OCc1ccccc1F	35.9	0.6	16.6	0.0	0.8	25.0
Cc1cc(S(=O)(=O)N2CCC(NC(=O)C34CC5CC(CC(C5)C3)C4)CC2)ccc1-n1cnnn1	17.4	0.8	-26.2	-4.0	1	4.0
CCC(=O)N1CCCc2cc(S(=O)(=O)N3CCCc4ccccc43)ccc21	20.9	0.8	35.8	-13.0	1.6	-63.3
O=[N+]([O-])c1ccc2nc(SCc3ccccc3Cl)sc2c1	26.4	0.7	.	-10.0	0.9	11.9
CC(Cc1cccs1)NC(=O)Nc1ccc(Cl)c(Cl)c1 (stereo not given)	73.0*	0.3	.	20.0	0.3	69.0*
S=C(Nc1cccc(Cl)c1)Nc1ccccc1Oc1ccccc1	48.7	0.5	.	7.0	0.3	65.9*
COc1ccc2cc(CN(CCCN3CCOCC3)Cc3nnnn3C3CCCC3)c(=O)[nH]c2c1	31.8	0.7	-4.7	-5.0	1	4.6
CCc1ccc(NC(=O)c2noc3c2CCc2ccccc2-3)cc1	4.3	1	.	-1.0	2.1*	-112.1
N#CC1=C(N)NC(SCC(=O)Nc2ccc(Br)cc2)=C(C#N)C12CCCCC2	99.5*	0	.	1.0	0	96.1*
CCNC(=S)N(Cc1ccc(OC)cc1)C1CC(=O)N(c2ccc(OCC)cc2)C1=O (stereo not given)	20.6	0.8	.	2.0	0.8	20.3
COc1ccc(S(=O)(=O)Nc2cc(C(=O)NC3CCCCCC3)ccc2N2CCOCC2)cc1	48.8	0.5	-5.7	-10.0	0.5	52.5*
O=C(O)CC1NC(=S)N(c2ccccc2)C1=O (stereo not given)	-6.9	1.1	.	-4.0	1.1	-12.8
Cn1c(SCC(=O)NC(C)(C)C)nnc1-c1cccc(NC(=O)c2ccccc2F)c1	5.4	0.9	.	3.0	1	2.2
Nc1c(S(=O)(=O)c2cc(Cl)ccc2Cl)c2nc3ccccc3nc2n1CCN1CCOCC1	79.0*	0.2	.	-12.0	0	96.3*
CCn1c(SCC(=O)NCCc2ccc(F)cc2)nnc1-c1cccs1	12.3	0.9	7.9	12.0	0.9	14.4
C/C(=N\NC(=O)c1[nH]c2c([N+](=O)[O-])cc(C)cc2c1-c1ccccc1)c1cccnc1	62.3*	0.4	.	4.0	0.7	30.0
O=C(CCn1c(=O)oc2ccccc21)NCc1ccc2c(c1)OCO2	25.6	0.7	-8.3	-2.0	1	-2.6
COc1ccc(C2c3c(-c4ccccc4O)n[nH]c3C(=O)N2CCc2ccc(OC)c(OC)c2)cc1 (stereo not given)	85.6*	0.1	58.6	-11.0	0	96.1*
COc1ccc(-c2nnc(SCC#CCO)o2)cc1OC	16.1	0.8	-26.3	-1.0	0.9	6.1
CCN(C(=O)CSc1nc2nc(C)cc(C)n2n1)c1ccccc1	8.3	0.9	1.3	4.0	0.6	35.6
Cc1cc(C)c(C)c(OCc2nc(-c3cccnc3)no2)c1	68.3*	0.3	6.6	5.0	0.8	21.5
Cc1c(C#N)c(N=CN(C)C)c(C(=O)c2ccc(Br)cc2)n1-c1ccc(Cl)cc1	22.6	0.8	.	-17.0	0.5	48.6
CC(=O)Nc1cc(C(N)=O)c(Cl)cc1Cl	-11.7	1.1	-11.2	0.0	1.2	-15.9
CCc1nnc(NC(=O)CSc2nnc(-c3ccccc3O)n2CC)s1	75.9*	0.2	.	8.0	0.2	76.8*
Cn1c(=O)cc(OCCCC(=O)NCc2ccc3c(c2)OCO3)c2ccccc21	16.6	0.8	5.1	1.0	0.6	45.0
SMILES	CYP2C19 inhib	CYP2C19 activ	Ecoli tolC	E coli WT exp	CYP2C9 activ	CYP2C9 inh
Cc1cc(C)cc(Oc2ccccc2C=O)c1	17.5	0.8	.	0.0	0.9	9.7
CCC(c1nnnn1Cc1ccco1)N1CCN(c2cc(Cl)ccc2C)CC1 (stereo not given)	19.4	0.8	42.7	-10.0	0.4	58.9*
CCC(C)(C)NC(=O)CN(Cc1cccs1)C(=O)C(=O)Nc1ccc2c(c1)OCCO2	46.3	0.5	.	9.0	0.3	72.5*
Nc1ccccc1-c1nnc(SCc2ccccc2F)[nH]c1=O	1.1	1	11.4	-6.0	0.6	39.3
Cc1cc(C)c(NC(=O)/C=C\C(=O)O)c([N+](=O)[O-])c1	-2.8	1	.	2.0	1	4.2
COc1cccc(-c2nc(CS(=O)(=O)CC(=O)NCCC(C)C)c(C)o2)c1	.	.	-9.6	2.0	.	.
CCc1ccccc1N(C(=O)CCC(=O)Nc1cc(C)on1)C(C(=O)NC1CCCC1)c1ccco1 (stereo not given)	74.7*	0.3	18.2	.	0.4	57.7*
COc1ccc2c(c1)CCc1c(C(=O)NCCCn3ccnc3)noc1-2	81.9*	0.2	24.4	-1.0	0.3	68.7*
NC(=O)C1CCN(C(c2ccccc2Cl)c2nnnn2Cc2ccc3c(c2)OCO3)CC1 (stereo not given)	81.1*	0.2	32.2	-17.0	0.3	68.1*
COc1ccc2nc(SCC(=O)Nc3ccc(S(=O)(=O)Nc4nccc(C)n4)cc3)[nH]c2c1	29.3	0.7	.	8.0	0.8	22.8
CC(=O)Nc1cccc(NC(=O)c2c(-c3c(Cl)cccc3Cl)noc2C)c1	81.8*	0.2	16.4	-3.0	0.1	86.6*
COCCCn1c(SCc2ccc(OC)cc2)nc2cc(OC)c(OC)cc2c1=N	54.7*	0.5	.	-2.0	0.3	72.3*
C/C(N)=C(/C#N)C(=O)COC(=O)C1Cc2ccccc2CN1S(C)(=O)=O (stereo not given)	5.5	0.9	-1.9	2.0	0.8	17.8
CC1(C)Cc2ccccc2-c2nc3ccccc3c(=O)n21	18.1	0.8	46.1	9.0	0.7	33.9
COC(=O)c1nc(-c2ccccc2)oc1N(C)C	8.6	0.9	0.5	4.0	2.9*	-193.0
CSCCC(NC(=O)OC(C)(C)C)C(=O)NC(C(=O)NC(CC(C)C)C(N)=O)C(C)C (stereo not given)	-10.7	1.1	.	2.0	1	1.1
O=c1[nH]c2ccc(Cl)cc2c(-c2ccccc2)c1N1CCN(c2ccccn2)CC1	-7.7	1.1	48.9	-9.0	0.6	38.8
CCOc1ccc(/C=N/n2c(SC)nnc(C(C)(C)C)c2=O)cc1	9.8	0.9	.	-6.0	0.8	23.5
O=C(COC(=O)Cc1cccs1)Nc1ccccc1	68.6*	0.3	-28.4	4.0	0.7	28.7
Cc1ccc(/C=N/NC(=O)c2cc(C)oc2C)o1	21.7	0.8	.	10.0	1	-2.9
c1coc(Cn2nnnc2CN2CCN(C3CCCCC3)CC2)c1	-15.4	1.2	-22.3	1.0	1	-1.1
Cc1cc(Nc2ncc(Cl)cc2Cl)n[nH]1	70.6*	0.3	5.8	12.0	0.9	6.1
CCCOc1ccc(C(=O)NCCCn2ccnc2)cc1	90.2*	0.1	-3.2	5.0	0.6	40.8
COc1ccc(OC)c(-c2nnc(-c3ccc(C)o3)o2)c1	44.0	0.6	12.6	3.0	1	1.1
